# Results pooled from the literature.
# Lines come from different studies, so protocols differ.
SMILES,host,sample,route,dose,setting,half-life [h]
C[C@H]1CCCN1Cc1nc2cc(NC(=O)c3ccc4c(cnn4C)c3)ccc2[nH]1,female BALB/c mouse,plasma,oral,100 mg/kg,,0.83
CC(C)Oc1c(NC(=O)c2ccc(NC(=O)[C@H](CC(N)=O)NC(=O)c3ccc(NC(=O)c4ccc(C#N)cc4)cc3)cc2)ccc(C(=O)Nc2ccc(C(=O)O)cc2)c1O,male CD-1 mouse,plasma,subcutaneous,5 mg/kg,single dose,1.65
Nc1ccc(-c2ccncc2)cc1NC(=O)N1CCCC1,male C57BL/6 mouse,brain,intraperitoneal,10 mg/kg,,0.462
COc1ccc(C(O)COc2ccc(-c3csc(-c4ccc(OCC(O)c5ccc(OC)c(OC)c5)cc4)n3)cc2)cc1OC (stereo not shown),C57BL/6 mouse,plasma,oral,75 mg/kg,,4.1
CNC(=O)c1ccccc1Nc1cc(Nc2cc(C)c(C3CCN(CCCCCCNC(=O)COc4cccc5c4C(=O)N(C4CCC(=O)NC4=O)C5=O)CC3)cc2OC(C)C)ncc1C(F)(F)F (stereo not shown),male Swiss mouse,plasma,intraperitoneal,10 mg/kg,,6.1
COc1ccc(NC(=O)N2CCCCN3[C@H](CO)[C@H](c4ccc(C#Cc5ccccc5)cc4)[C@@H]3C2)cc1,mouse,plasma,intravenous,,,3
CCc1cc(OC)c2nccc(N3CCc4c(cc(Cn5ccnc5)cc4-c4cn(C)nc4C(F)(F)F)C3=O)c2c1,male CD-1 mouse,plasma,intravenous,3 mg/kg,,0.9
COc1ccc2c3c1O[C@H]1C[C@@H](OC(=O)c4ccccc4)C=C[C@@]31CCN(C)C2,mouse,blood,intravenous,3 mg/kg,,0.48
CC(C)c1cnn2c(NCc3ccccc3)cc(NC[C@H]3CCNC[C@@H]3O)nc12,male CD-1 mouse,plasma,intravenous,10 mg/kg,,1.9
CC[C@H](C)[C@@H]1NC(=O)[C@@](C)(NC(=O)[C@H](CCCNC(=N)N)NC(=O)[C@H](CC(C)C)NC(=O)[C@@H](NC(=O)[C@H](CCC(N)=O)NC(=O)[C@H](CC(C)C)NC(C)=O)[C@@H](C)O)CCCC=CCCC[C@@](C)(C(=O)N[C@@H](CC(C)C)C(=O)N[C@@H](Cc2ccc3ccccc3c2)C(N)=O)NC(=O)[C@H](CCCNC(=N)N)NC(=O)[C@H](CCC(N)=O)NC1=O,male BALB/c mouse,plasma,intravenous,10 mg/kg,,2.17
CNC(=O)c1cc(Oc2ccc(NC(=O)Nc3ccc(Cl)c(C(F)(F)F)c3)c(F)c2)ccn1,male mouse,plasma,oral,10 mg/kg,single dose,14.9
Cc1noc([C@H](Cc2c[nH]cn2)NC(=O)CN(CCCc2ccccc2)CC(=O)O)n1,male C57BL/6 mouse,plasma,intraperitoneal,30 mg/kg,,0.233
CNC(=O)c1cc(OC)cc2c(N3CCc4c(cc(Cn5ccnc5)cc4-c4cn(C)nc4C(F)(F)F)C3=O)ccnc12,male CD-1 mouse,plasma,oral,50 mg/kg,,1.1
Cc1cc(Nc2ccc(S(F)(F)(F)(F)F)cc2)n2ccnc2n1,male Swiss mouse,plasma,oral,100 mg/kg,single dose,5.8
NCC1CCN(c2nc(-c3ccncc3)nc3sc4c(c23)CCCC4)CC1,female CD-1 mouse,plasma,oral,20 mg/kg,,7.8
Cc1ccc2cncc(N3CCc4c(cc(Cn5ccnc5)cc4-c4cn(C)nc4C(F)(F)F)C3=O)c2c1,male CD-1 mouse,plasma,oral,50 mg/kg,,2
Cc1noc(-c2ccc(CSCCC(=O)O)cc2)c1NC(=O)O[C@H](C)c1ccccc1Cl,mouse,plasma,intravenous,5 mg/kg,,0.49
CCOc1ccc(Cc2cc([C@@H]3O[C@H](CO)[C@@H](O)[C@H](O)[C@H]3O)ccc2Cl)cc1,male C57BL/6 mouse,plasma,intravenous,1 mg/kg,,3.4
OC[C@H]1O[C@@H](c2ccc(Cl)c(Cc3ccc(O[C@H]4CCOC4)cc3)c2)[C@H](O)[C@@H](O)[C@@H]1O,CD-1 mouse,plasma,intravenous,5 mg/kg,,0.16
CC=Cc1ccc(O)c(OC)c1,mouse,lung,intranasal,100 mg/kg,,0.521
Cc1nc(-c2cnc(NC(C)C)n(C)c2=O)ccc1Oc1ccnc(-c2cnn(C)c2)c1,female mouse,plasma,oral,15 mg/kg,single dose,6.85
NC[C@@H]1O[C@H](O[C@H]2[C@@H](O)[C@H](O[C@@H]3[C@@H](O)[C@H](N)C[C@H](N)[C@H]3O[C@H]3O[C@H](CO)[C@@H](O)[C@H](O)[C@H]3N)O[C@@H]2CO)[C@H](N)[C@@H](O)[C@@H]1O,male BALB/c mouse,plasma,intravenous,15 mg/kg,,2.6
COc1ccc2nccc(N3CCc4c(cc(Cn5ccnc5)cc4-c4cn(C)nc4C(F)(F)F)C3=O)c2c1,male CD-1 mouse,plasma,oral,50 mg/kg,,0.8
O=C(Nc1ccc(C(F)(F)F)cc1)N1CCC(Cc2cccc(Oc3ccc(C(F)(F)F)cn3)c2)CC1,male Swiss mouse,blood,oral,1 mg/kg,,5.1
COc1nc(-c2cc(C)c(N[C@@H](C)c3cc(F)cc(F)c3)nn2)ccc1-n1cnc(C)c1,male CD-1 mouse,plasma,oral,5 mg/kg,single dose,7.1
C=CC(=O)N1C[C@H](n2c(C#CC3CC3)c(C(=O)N[C@H](C)c3ccccc3)c3c(N)ncnc32)C[C@@H]1C,male nude mouse,plasma,oral,6.25 mg/kg,single dose,2.15
CN1CCC[C@H](CN2c3ccccc3Sc3ccccc32)C1.Cl,mouse,plasma,intraperitoneal,32 mg/kg,single dose,2.82
CCc1ccc(Cc2cc([C@@H]3O[C@H](CO)[C@@H](O)[C@H](O)[C@H]3O)cc3c2CCC3)cc1,male C57BL/6 mouse,plasma,oral,3 mg/kg,,3.1
CNCCN(C)c1cc(C#N)cc(CCc2cc(C)cc(N)n2)c1,male BALB/c mouse,brain,intravenous,2 mg/kg,,24.8
CC(C)(C)c1ccc(O)c(CN(Cc2cc(C(C)(C)C)ccc2O)C2CCC(NC(N)=O)CC2)c1 (stereo not shown),male C57BL/6 mouse,plasma,oral,10 mg/kg,single dose,2.7
COc1cc2c(Nc3ccc(Cl)c(Cl)c3F)ncnc2cc1OC[C@@H]1C[C@@H]2CN(C)C[C@@H]2C1,FVB mouse,plasma,oral,70 mg/kg,single dose,14
CNC(=O)[C@H](Cc1c[nH]cn1)NC(=O)CN(CCCc1ccccc1)CC(=O)O,male C57BL/6 mouse,plasma,intraperitoneal,30 mg/kg,,0.15
CCN1CCN(Cc2cc(NC(=O)c3ccc(C)c(-c4ccc5nc(NC(=O)C6CC6)cn5n4)c3)cc(C(F)(F)F)c2)CC1,Swiss mouse,plasma,intravenous,1 mg/kg,,3.7
COc1cc(OC)c2nccc(N3CCc4c(cc(Cn5ccnc5)cc4-c4cn(C)nc4C(F)(F)F)C3=O)c2c1,male CD-1 mouse,plasma,oral,50 mg/kg,,0.7
Cc1cc(NC(=O)c2cccc3cc(-c4cccc5[nH]nc(N)c45)ccc23)ccc1F,male CD-1 mouse,plasma,oral,10 mg/kg,,2.15
O=C(Nc1nc(-c2ccc(O)c(O)c2)c(-c2ccccc2)s1)c1ccc(O)c(O)c1,female nude mouse,plasma,oral,800 mg/kg,,10
Cn1cnc2c(F)c(Nc3ccc(Br)cc3Cl)c(C(=O)NOCCO)cc21,nude mouse,tumour,oral,5 mg/kg,"single dose, tumour-bearing",2.9
O=C(Nc1ccc(Cl)c(Cl)c1)c1ccc(N2CCNCC2)c([N+](=O)[O-])c1,male mouse,plasma,intravenous,3 mg/kg,,3.6
Oc1nc2nonc2cc1Nc1c(F)c(F)c(C(F)(F)F)c(F)c1F,male C57BL/6 mouse,plasma,oral,10 mg/kg,,> 15
NC(=S)NN=Cc1ncccc1N,female C57BL/6 mouse,plasma,intravenous,20 mg/kg,,1.08
COc1nc(-c2cc(C)c(N[C@@H](C)c3c(F)cc(F)cc3F)nn2)ccc1-n1cnc(C)c1,male CD-1 mouse,plasma,intravenous,1 mg/kg,single dose,3.1
CCc1cc(C(=O)NC)c2nccc(N3CCc4c(cc(Cn5ccnc5)cc4-c4cn(C)nc4C(F)(F)F)C3=O)c2c1,male CD-1 mouse,plasma,oral,150 mg/kg,,1.6
Cc1ccc(NC(=O)c2ccc(CN3CCN(C)CC3)cc2)cc1Nc1nccc(-c2cncc(-c3oncc3C)c2)n1,male C57BL/6 mouse,plasma,oral,100 mg/kg/day,,2.6
